Source: ChEMBL document CHEMBL1121814, “Monophenolic 2-(dipropylamino)indans and related compounds: central dopamine-receptor stimulating activity” (1981)
Calls of active or inactive are those of the source.

Key:
Rattus norvegicus [1] = assay: Estimated dose giving a half-maximal decrease of the DA synthesis rate in the striatum of rat brain; I = Inactive (>45 umol/kg); format: functional, organism-based
Summary of the method: (§1)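 Male Sprague–Dawley rats (200–350 g) were reserpinized, then given the drug sc in saline at four to six dose levels. NSD 1015 (100 mg/kg ip) was given 30 min before death to block decarboxylase. DOPA accumulation was measured spectrophotometrically in the limbic system and striatum as an index of DA synthesis rate. ED50 and ED100 were read from separate dose–response curves for each brain area. Experiments ran 9–12 a.m.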

Rattus norvegicus [2] = assay: Estimated dose giving a half-maximal decrease of the DA synthesis rate in the limbic system of rat brain; I = Inactive (>45 umol/kg); format: functional, organism-based; summary of the method: as §1
Rattus norvegicus [3] = assay: Estimated dose giving an approximately maximal decrease of the DA synthesis rate; I = Inactive (>45 umol/kg); format: functional, organism-based
Summary of the method: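 Male Sprague-Dawley rats (200–350 g) pretreated with reserpine. Compounds dissolved in saline and given sc at four to six dose levels. Aromatic L-amino acid decarboxylase inhibited with NSD 1015 (100 mg/kg ip, 30 min before death). Brain DOPA measured spectrophotometrically as an index of DA synthesis rate. Experiments run 9–12 a.m. Dose read from separate dose–response curves for each brain area.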

Rattus norvegicus [4] = species on record: Rattus norvegicus; assay: Motor activity in reserpinized rats at the biochemical ED50 dose level expressed as accumulation counts per 60 min; format: functional
Summary of the method: (§2)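 Male Sprague–Dawley rats (200–350 g) pretreated with reserpine 10 mg/kg ip 6 h beforehand. Drugs in saline given sc at doses matching the biochemical ED50 and ED100 for the DA-synthesis decrease. Each rat was caged singly in a photocell motility meter right after dosing and counts were accumulated over 60 min, testing between 1 and 6 p.m. Means ± SEM, n = 3–4, compared by ANOVA then Student's t test.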

Canis familiaris [5] = species on record: Canis familiaris; assay: Total dose at which the animal vomits; format: functional, Canis lupus familiaris
Summary of the method: (§3)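 Four female beagles (8–15 kg) with free access to food and water, not pretreated. Drug was infused iv at constant rate into the cephalic vein. The rate (k0) was set so that vomiting would be expected about 10 min after the start of infusion. The total dose infused at vomiting was recorded. Relative k0 is the compound's k0 divided by the apomorphine k0.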

Rattus norvegicus [6] = species on record: Rattus norvegicus; assay: Estimated dose giving a half-maximal decrease of the DA synthesis rate in the striatum of rat brain; format: functional; summary of the method: as §1
Rattus norvegicus [7] = species on record: Rattus norvegicus; assay: Estimated dose giving a half-maximal decrease of the DA synthesis rate in the limbic system of rat brain; format: functional; summary of the method: as §1
Rattus norvegicus [8] = species on record: Rattus norvegicus; assay: Estimated dose giving an approximately maximal decrease of the DA synthesis rate; format: functional; summary of the method: as §1
Rattus norvegicus [9] = species on record: Rattus norvegicus; assay: Motor activity in reserpinized rats at the biochemical ED100 dose level expressed as accumulation counts per 60 min; format: functional; summary of the method: as §2
Canis familiaris [10] = species on record: Canis familiaris; assay: Emetic activity in dogs given as total dose at which the animal vomits; format: functional, Canis lupus familiaris; summary of the method: as §3
Canis familiaris [11] = assay: Relative rate of administration of compound in dogs; format: functional, Canis lupus familiaris; summary of the method: as §3
Canis lupus familiaris = assay: Emetic activity in dogs by constant-rate intravenous infusion was measured

CCCN(CCC)CC1CCc2c(O)cccc2C1 (centres undefined)
ED50 (Rattus norvegicus [1]): inactive
ED50 (Rattus norvegicus [2]): inactive
ED100 (Rattus norvegicus [3]): inactive

CCCN(CCC)C1CCCc2c(O)cccc2C1 (centres undefined)
ED50 (Rattus norvegicus [1]): inactive
ED50 (Rattus norvegicus [2]): inactive
ED100 (Rattus norvegicus [3]): inactive

CCCN(CCC)C1CCc2c(O)cccc2C1 (centres undefined) [5-OH-DPAT]
Accumulation counts (Rattus norvegicus [4]): 25
TED (Canis familiaris [5]): 4.7 nM/kg
ED50 (Rattus norvegicus [6]): 0.009 µmol/kg
ED50 (Rattus norvegicus [7]): 0.011 µmol/kg
ED100 (Rattus norvegicus [8]): 40 nM/kg
Accumulation counts (Rattus norvegicus [9]): 76

CCCN(CCC)C1Cc2ccc(O)cc2C1 (centres undefined)
Accumulation counts (Rattus norvegicus [4]): 23
TED (Canis familiaris [10]): 247 nM/kg
ED50 (Rattus norvegicus [6]): 1.44 µmol/kg
ED50 (Rattus norvegicus [7]): 1.25 µmol/kg
ED100 (Rattus norvegicus [8]): 6500 nM/kg
rel ko (Canis familiaris [11]): 9.9
Accumulation counts (Rattus norvegicus [9]): 89

CCCN(CCC)CC1Cc2cccc(O)c2C1 (centres undefined)
Accumulation counts (Rattus norvegicus [4]): 25
TED (Canis familiaris [10]): 292 nM/kg
ED50 (Rattus norvegicus [6]): 0.96 µmol/kg
ED50 (Rattus norvegicus [7]): 0.67 µmol/kg
ED100 (Rattus norvegicus [8]): 4500 nM/kg
rel ko (Canis familiaris [11]): 9.1
Accumulation counts (Rattus norvegicus [9]): 89

CCCN(CCC)C1Cc2cccc(O)c2C1 (centres undefined)
Accumulation counts (Rattus norvegicus [4]): 13
TED (Canis familiaris [5]): 25 nM/kg
ED50 (Rattus norvegicus [6]): 0.063 µmol/kg
ED50 (Rattus norvegicus [7]): 0.059 µmol/kg
ED100 (Rattus norvegicus [8]): 350 nM/kg
Accumulation counts (Rattus norvegicus [9]): 108

CN1CCc2cccc3c2[C@H]1Cc1ccc(O)c(O)c1-3 [APOMORPHINE]
Accumulation counts (Rattus norvegicus [4]): 24
TED (Canis familiaris [5]): 32.3 nM/kg
rel ko (Canis lupus familiaris): 1
ED50 (Rattus norvegicus [6]): 0.044 µmol/kg
ED50 (Rattus norvegicus [7]): 0.041 µmol/kg
ED100 (Rattus norvegicus [8]): 230 nM/kg
Accumulation counts (Rattus norvegicus [9]): 64
